Source: ChEMBL document CHEMBL1137383, “New efficient substrates for semicarbazide-sensitive amine oxidase/VAP-1 enzyme: analysis by SARs and computational docking” (J Med Chem, 2006)

B1: Amine oxidase [copper-containing] 3 (Mus musculus), O70423 (protein)
chain: MTQKTTLVLLALAVITIFALVCVLLAGRSGDGGGLSQPLHCPSVLPSVQPRTHPSQSQPFADLSPEELTAVMSFLTKHLGPGLVDAAQARPSDNCVFSVELQLPAKAAALAHLDRGGPPPVREALAIIFFGGQPKPNVSELVVGPLPHPSYMRDVTVERHGGPLPYYRRPVLDREYQDIEEMIFHRELPQASGLLHHCCFYKHQGQNLLTMTTAPRGLQSGDRATWFGLYYNLSGAGFYPHPIGLELLIDHKALDPALWTIQKVFYQGRYYESLTQLEDQFEAGLVNVVLVPNNGTGGSWSLKSSVPPGPAPPLQFHPQGPRFSVQGSQVSSSLWAFSFGLGAFSGPRIFDIRFQGERVAYEISVQEAIALYGGNSPASMSTCYVDGSFGIGKYSTPLIRGVDCPYLATYVDWHFLLESQAPKTLRDAFCVFEQNQGLPLRRHHSDFYSHYFGGVVGTVLVVRSVSTLLNYDYIWDMVFHPNGAIEVKFHATGYISSAFFFGAGEKFGNRVGAHTLGTVHTHSAHFKVDLDVAGLKNWAWAEDMAFVPTIVPWQPEYQMQRLQVTRKLLETEEEAAFPLGGATPRYLYLASNHSNKWGHRRGYRIQILSFAGKPLPQESPIEKAFTWGRYHLAVTQRKEEEPSSSSIFNQNDPWTPTVNFTDFISNETIAGEDLVAWVTAGFLHIPHAEDIPNTVTAGNSVGFFLRPYNFFDEDPSFHSADSIYFREGQDATACEVNPLACLSQTATCAPEIPAFSHGGFAYRDN
B2: Amine oxidase [copper-containing] 3 (Homo sapiens), Q16853 (protein)
chain: MNQKTILVLLILAVITIFALVCVLLVGRGGDGGEPSQLPHCPSVSPSAQPWTHPGQSQLFADLSREELTAVMRFLTQRLGPGLVDAAQARPSDNCVFSVELQLPPKAAALAHLDRGSPPPAREALAIVFFGRQPQPNVSELVVGPLPHPSYMRDVTVERHGGPLPYHRRPVLFQEYLDIDQMIFNRELPQASGLLHHCCFYKHRGRNLVTMTTAPRGLQSGDRATWFGLYYNISGAGFFLHHVGLELLVNHKALDPARWTIQKVFYQGRYYDSLAQLEAQFEAGLVNVVLIPDNGTGGSWSLKSPVPPGPAPPLQFYPQGPRFSVQGSRVASSLWTFSFGLGAFSGPRIFDVRFQGERLVYEISLQEALAIYGGNSPAAMTTRYVDGGFGMGKYTTPLTRGVDCPYLATYVDWHFLLESQAPKTIRDAFCVFEQNQGLPLRRHHSDLYSHYFGGLAETVLVVRSMSTLLNYDYVWDTVFHPSGAIEIRFYATGYISSAFLFGATGKYGNQVSEHTLGTVHTHSAHFKVDLDVAGLENWVWAEDMVFVPMAVPWSPEHQLQRLQVTRKLLEMEEQAAFLVGSATPRYLYLASNHSNKWGHPRGYRIQMLSFAGEPLPQNSSMARGFSWERYQLAVTQRKEEEPSSSSVFNQNDPWAPTVDFSDFINNETIAGKDLVAWVTAGFLHIPHAEDIPNTVTVGNGVGFFLRPYNFFDEDPSFYSADSIYFRGDQDAGACEVNPLACLPQAAACAPDLPAFSHGGFSHN

Key:
[1] = substrate: NCCCCc1ccccc1; experiment: (§1) Binding affinity to mouse SSAO
In short: (§2)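 Mouse adipose membranes (1 µg protein/assay) assayed by Amplex Red/HRP H2O2 fluorimetry, 0.2 mol/L phosphate pH 7.4, 37 °C, 50 min, semicarbazide-insensitive signal subtracted. Km and Vmax by nonlinear Michaelis-Menten fitting; means of four independent measurements.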

[2] = substrate: Cc1ccc(CN)cc1F; experiment: as §1; in short: as §2
[3] = substrate: NCCCc1ccccc1; experiment: as §1; in short: as §2
[4] = substrate: NCc1ccc(F)cc1; experiment: as §1; in short: as §2
[5] = substrate: NCc1cccc(CNC(=O)c2ccccc2)c1; experiment: as §1; in short: as §2
[6] = substrate: C=CCOC(=O)NCc1cccc(CN)c1; experiment: as §1; in short: as §2
[7] = substrate: NCCc1ccccc1; experiment: as §1; in short: as §2
[8] = substrate: NCCc1ccc(F)cc1; experiment: as §1; in short: as §2
[9] = substrate: NCc1cccc(CNC(=O)CI)c1; experiment: as §1; in short: as §2
[10] = substrate: NCc1ccccc1; experiment: as §1; in short: as §2
[11] = substrate: NCCCCc1ccccc1; experiment: (§3) Binding affinity to human SSAO
In short: (§4)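 Recombinant human VAP-1 (0.1 µg protein/assay), Amplex Red/HRP H2O2 fluorimetry in 0.2 mol/L phosphate pH 7.4, 37 °C, 50 min; semicarbazide-insensitive H2O2 subtracted. Km and Vmax from nonlinear Michaelis-Menten fit across substrate concentrations; means of four independent measurements.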

[12] = substrate: Cc1ccc(CN)cc1F; experiment: as §3; in short: as §4
[13] = substrate: NCCCc1ccccc1; experiment: as §3; in short: as §4
[14] = substrate: NCc1ccc(F)cc1; experiment: as §3; in short: as §4
[15] = substrate: NCc1cccc(CNC(=O)c2ccccc2)c1; experiment: as §3; in short: as §4
[16] = substrate: C=CCOC(=O)NCc1cccc(CN)c1; experiment: as §3; in short: as §4
[17] = substrate: NCCc1ccccc1; experiment: as §3; in short: as §4
[18] = substrate: NCCc1ccc(F)cc1; experiment: as §3; in short: as §4
[19] = substrate: NCc1cccc(CNC(=O)CI)c1; experiment: as §3; in short: as §4
[20] = substrate: NCc1ccccc1; experiment: as §3; in short: as §4

| Protein | Km [1] [µM] | Km [2] [µM] | Km [3] [µM] | Km [4] [µM] | Km [5] [µM] | Km [6] [µM] | Km [7] [µM] | Km [8] [µM] | Km [9] [µM] | Km [10] [µM] | Km [11] [µM] | Km [12] [µM] | Km [13] [µM] | Km [14] [µM] | Km [15] [µM] | Km [16] [µM] | Km [17] [µM] | Km [18] [µM] | Km [19] [µM] | Km [20] [µM] |
| --- | --- | --- | --- | --- | --- | --- | --- | --- | --- | --- | --- | --- | --- | --- | --- | --- | --- | --- | --- | --- |
| B1 | 11.3 | 14.8 | 27 | 15.7 | 12.8 | 11.5 | 34.8 | 88.8 | 29.8 | 15.4 |  |  |  |  |  |  |  |  |  |  |
| B2 |  |  |  |  |  |  |  |  |  |  | 280 | 405 | 1670 | 205 | 630 | 569 | 3720 | 1900 | 525 | 224 |
